The assay is described as follows: DPPH free radical scavenging assay. In a few lines:
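Each well held test compound and DPPH (added as 150 µM solution, half the well volume), made up with methanol. Incubated 30 min at room temperature, then absorbance read at 517 nm. Percent inhibition was calculated from blank and sample absorbances. Ascorbic acid served as reference. Three independent experiments were run, each in triplicate.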
On the technique in general: DPPH is a stable violet radical that fades when it is reduced.

`O=C1O[C@H]([C@@H](O)CO)C(O)=C1O` [Vitamin C, Ascorbic acid] gave an antioxidant activity of 95.1571 ± 0.057 µg/mL.

The values are drawn from publication PMC12214485 (Scientific Reports, 2025).
